Test results as given in PubChem BioAssay.
Inconclusive results are not listed.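 The calls were made as follows, unless noted: active = inhibition over a set limit, the all-compound mean plus 3 SD, in both replicate runs; inconclusive = over that limit in just one replicate run; inactive = at or under that limit in both runs.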

Experiments:
[1] = OD615 S. cerevisiae growth inhibition, permissive medium, pilot counter-assay, permissive growth control for S. cerevisiae lifespan shortening project (AID 705;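 active = growth inhibition above 25% in both replicates, a cutoff set 3 SD above the mean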); details: OD615, 24 h, at 10 µM, stronger effect = higher value
How it was run: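 Timing: 24 h exposure, 30 °C / Material: Saccharomyces cerevisiae strain carrying genetically modified DeaD replicative-lifespan system / Signal: OD at 615 nm / Compound: 10 µM single dose, 0.25% DMSO / Medium: SC raffinose/galactose permissive medium / Evaluation: reduction in yeast growth (OD615)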

[2] = Restrictive medium S. cerevisiae growth inhibition, OD615, pilot screen of yeast lifespan reduction project, restrictive growth control (AID 706;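 active = growth inhibition above a set limit, 3 SD over mean compound inhibition, in both replicates, cut at about 43% in these data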;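 also: modified DeaD lifespan yeast strain shifted to restrictive glucose medium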); details: OD615, 48 h, at 10 µM, stronger effect = higher value
How it was run: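 System: Engineered S. cerevisiae DeaD strain | Detection: OD615 | Buffer or medium: CSMM-D glucose medium | Doses: 10 µM compound, 0.25% DMSO | Timing: 4 h pre-growth plus 48 h compound exposure, 30 °C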

[3] = viability gain of MRP-1-high H69AR cells under doxorubicin, pilot screen, MRP-1 activator project, CellTiter-Glo, duplicate (AID 807;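 active = viability increase at or above a cutoff of the median across tested compounds plus 3 SD, cut at about 8.5% in these data, passing the limit was not always enough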;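 also: compound pretreatment 18-22 h then 72 h combined with doxorubicin; 0% = doxorubicin alone and 100% = vehicle without doxorubicin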); details: H69AR viability with doxorubicin, CellTiter-Glo luminescence; at 10 µM; stronger effect = higher value
[4] = growth suppression of beta-catenin knockout HCT116, pilot screen, human colon tumor cells (AID 823;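 active = cell viability at or below a set limit in both duplicate runs, the limit being the all-compound median minus 4 SD, cut at about 23% in these data, passing the limit was not always enough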;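 also: 0% = wells killed by 20 µM Hyamine and 100% = untreated DMSO cell wells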); details: CellTiter-Glo, 60 h, at 10 µM, stronger effect = lower value
[5] = growth suppression of PTEN-deleted HCT116, pilot screen, cell-based, HCT116 clonal line, CellTiter-Glo (AID 824;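 active = viability at or below 27.92% in each of two runs, the all-compound median minus 4 SD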;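 also: 0% = 20 µM Hyamine control and 100% = vehicle cell control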); details: 60 h, at 10 µM, stronger effect = lower value
[6] = inhibitors of the yeast RAM network, pilot screen, dse1pr::URA3 reporter, 5-FOA selection (AID 869);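 also: 0% = DMSO wells with no growth and 100% = 10 µM 1-NA-PP1 with full growth; RAM network block rescues cells from 5-FOA so hits raise OD615 growth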; details: S. cerevisiae dse1pr::URA3 5-FOA growth, OD615, 2 d; at 10 µM; stronger effect = higher value; strain carries analog-sensitive mutant Cbk1 kinase
[7] = RAM signaling pathway blockade in yeast – S. cerevisiae, Pdr1DBD-CYC8 efflux-inhibited sensitized strain, primary screen (AID 1298;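 active = RAM network inhibition above 8.4% in each of two replicates, 3 SD over the compound average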;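 also: 0% = DMSO untreated cells without growth and 100% = 10 µM 1-NA-PP1 full growth; higher means more yeast growth rescued from 5-FOA killing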); details: S. cerevisiae cbk1-as DSE1-URA3 strain, 5-FOA growth OD615, 2 d; at 50 µM; stronger effect = higher value

N#Cc1c2n(c3c(=O)n(Cc4ccc(Cl)cc4)cnc13)CCCC2
inactive: growth inhibition [1] -12.5% | growth inhibition [2] -5.03% | viability increase [3] 1.08% | viability [4] 93.8% | viability [5] 87% | inhibition [6] 0.755% | RAM network inhibition [7] 4.22%

O=C(NCc1ccco1)c1nnc(Cc2ccc(F)cc2)o1
inactive: growth inhibition [1] -18.4% | growth inhibition [2] -12.9% | viability increase [3] -0.65% | viability [4] 105% | viability [5] 89.5% | inhibition [6] 1.21% | RAM network inhibition [7] 4.79%

O=C(NC1CCS(=O)(=O)C1)C1CCCCN1S(=O)(=O)c1ccc(Cl)cc1 (stereo not drawn)
inactive: growth inhibition [1] -5.22% | growth inhibition [2] -3.24% | viability increase [3] -1.52% | viability [4] 95% | viability [5] 90.8% | inhibition [6] 1.53% | RAM network inhibition [7] 2.19%

CCn1c(=NC(=O)CN2C(=O)CCC2=O)sc2c(C)cc(C)cc21
inactive: growth inhibition [1] -13.1% | growth inhibition [2] -2.35% | viability increase [3] -4.23% | viability [4] 92.2% | viability [5] 91.2% | inhibition [6] 0.505% | RAM network inhibition [7] 6.51%

c1ccc(Cn2ncc3c(N4CCCCC4)ncnc32)cc1
inactive: growth inhibition [1] -0.96% | growth inhibition [2] 8.13% | viability increase [3] -0.97% | viability [4] 96.2% | viability [5] 95.4% | inhibition [6] 0.01% | RAM network inhibition [7] 3.67%

O=C(CCn1c(=O)sc2ccccc21)NCc1ccccc1
inactive: growth inhibition [1] 4.34% | growth inhibition [2] -2.52% | viability increase [3] -0.79% | viability [4] 107% | viability [5] 105% | inhibition [6] 2% | RAM network inhibition [7] 2.7%

COCCN1C(=O)c2ccccc2C(C(=O)NCCN(C)C)C1c1ccc(F)cc1 (stereo not drawn)
inactive: growth inhibition [1] -15% | growth inhibition [2] -19.9% | viability increase [3] -1.59% | viability [4] 92.1% | viability [5] 98.4% | inhibition [6] 1.89% | RAM network inhibition [7] 2.13%

Cc1c(C(=O)N2CCN(CCc3ccccc3)CC2)oc2ccccc12
inactive: growth inhibition [1] -0.01% | growth inhibition [2] 7.52% | viability increase [3] -1.75% | viability [4] 100% | viability [5] 94.7% | inhibition [6] 0.455% | RAM network inhibition [7] 1.34%

COC(=O)c1nc2n(n1)C(c1cccc(Cl)c1)C1=C(CCCC1=O)N2 (stereo not drawn)
inactive: growth inhibition [1] -4.09% | growth inhibition [2] 7.08% | viability increase [3] -2.99% | viability [4] 98.1% | viability [5] 95.3% | inhibition [6] 0.155% | RAM network inhibition [7] 1.89%

CC1CC(NC(=O)CCn2c(=O)oc3ccccc32)CC(C)(C)C1 (stereo not drawn)
inactive: growth inhibition [1] 1.98% | growth inhibition [2] -2.1% | viability increase [3] -1.55% | viability [4] 97.1% | viability [5] 102% | inhibition [6] 1.02% | RAM network inhibition [7] 4.18%

CCOc1ccc(CC(=O)N2CCN(c3ccc(N4CCOCC4)nn3)CC2)cc1OCC
inactive: growth inhibition [1] -1.33% | growth inhibition [2] 8.3% | viability increase [3] 0.46% | viability [4] 103% | viability [5] 106% | inhibition [6] -0.385% | RAM network inhibition [7] 6.26%

CC(=O)Nc1cc2ccc(OC(C)=O)cc2oc1=O
inactive: growth inhibition [1] -15.3% | growth inhibition [2] -13.9% | viability increase [3] -4.23% | viability [4] 107% | viability [5] 93.8% | inhibition [6] 1.62% | RAM network inhibition [7] 0.82%

COc1ccc(N2CCN(c3cc(=O)n(Cc4ccc(F)cc4)c(=O)[nH]3)CC2)cc1
inactive: growth inhibition [1] -4.88% | growth inhibition [2] 1.23% | viability increase [3] -2.97% | viability [4] 92.9% | viability [5] 86.3% | inhibition [6] 0.215% | RAM network inhibition [7] 9.17%

Oc1ccccc1CNc1nc2ccccc2n1CCN1CCCCC1
inactive: growth inhibition [1] -15.8% | growth inhibition [2] -9.88% | viability increase [3] -8.6% | viability [4] 52.5% | viability [5] 48.8% | inhibition [6] 2.86% | RAM network inhibition [7] 1.77%

CN1CCc2c(c3ccccc3n2Cc2ccccc2)C1
inactive: growth inhibition [1] -5.23% | growth inhibition [2] -8.68% | viability increase [3] -5.7% | viability [4] 57.9% | viability [5] 63.9% | inhibition [6] 1.27% | RAM network inhibition [7] 5.12%

Cc1c(NC(=O)c2ccc3c(c2)OCO3)c(=O)n(-c2ccccc2)n1C
inactive: growth inhibition [1] -8.08% | growth inhibition [2] -23.4% | viability increase [3] -0.33% | viability [4] 104% | viability [5] 101% | inhibition [6] 0.345% | RAM network inhibition [7] 2.71%

O=C(c1ccco1)c1cn[nH]c1-c1ccc(Cl)cc1O
inactive: growth inhibition [1] -6.04% | growth inhibition [2] -8.45% | viability increase [3] -2.19% | viability [4] 95.6% | viability [5] 83.4% | inhibition [6] 1.42% | RAM network inhibition [7] 0.57%

COc1ccc(CC(=O)Nc2oc(-c3ccccc3)c(-c3ccccc3)c2C#N)cc1OC
inactive: growth inhibition [1] -6.81% | growth inhibition [2] -2.63% | viability increase [3] -0.77% | viability [4] 76.9% | viability [5] 68.2% | inhibition [6] 1.75% | RAM network inhibition [7] 8.44%

CC(C)Oc1ccc(N2CC(C(=O)Nc3ccc4c(c3)OCO4)CC2=O)cc1 (stereo not drawn)
inactive: growth inhibition [1] -13.3% | growth inhibition [2] -4.22% | viability increase [3] -0.37% | viability [4] 106% | viability [5] 99.5% | inhibition [6] 2.58% | RAM network inhibition [7] 4.96%

O=C(COC(=O)C1(c2ccccc2F)CCCC1)N1CCN(C(=O)c2ccco2)CC1
inactive: growth inhibition [1] -13.4% | growth inhibition [2] -13.8% | viability increase [3] -2.48% | viability [4] 87.3% | viability [5] 95.4% | inhibition [6] 0.995% | RAM network inhibition [7] 1.19%

CCOc1ccc2ccccc2c1C(=O)Nc1cc(=O)n(C)c(=O)n1C
inactive: growth inhibition [1] -8.05% | growth inhibition [2] -21.5% | viability increase [3] 0.11% | viability [4] 107% | viability [5] 94.4% | inhibition [6] 1.17% | RAM network inhibition [7] -1.04%

COc1ccc(OC)c(CCNC(=O)CN2C(=O)CC(C)(C)S(=O)(=O)c3ccccc32)c1
inactive: growth inhibition [1] -4.35% | growth inhibition [2] -14.1% | viability increase [3] -2.6% | viability [4] 101% | viability [5] 92.3% | inhibition [6] -0.045% | RAM network inhibition [7] 2.76%

O=C(NCCn1ccc2ccccc21)c1ccc(S(=O)(=O)N2CCCCC2)cc1
inactive: growth inhibition [1] -12.5% | growth inhibition [2] -22.4% | viability increase [3] -5.02% | viability [4] 79.6% | viability [5] 71.1% | inhibition [6] 0.45% | RAM network inhibition [7] 4.77%

COCCNC(=O)c1cc(-c2ccc(Cl)c(Cl)c2)on1
inactive: growth inhibition [1] -2.25% | growth inhibition [2] -1.81% | viability increase [3] -0.93% | viability [4] 82.5% | viability [5] 87.8% | inhibition [6] 0.18% | RAM network inhibition [7] 5.68%
